Assay results taken from ChEMBL document CHEMBL1129428 (J Med Chem, 1996).

Columns and labels:
Rattus norvegicus [1] = assay: Compound was tested for anticonvulsant activity after Oral Administration into Rats by using MES screen test after 0.25h,dose 12.5 mg/kg; No activity was demonstarted; type: functional, organism-based; parameters: dose 12.5 mg/kg
How it was run: (§1)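 Rats received the compound orally. […] Rats were tested in the MES screen at 0.25, 0.5, 1, 2 and 4 h. Each value is the number of rats protected out of 4. The test followed NINDS procedures.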

Rattus norvegicus [2] = assay: Compound was tested for anticonvulsant activity after Oral Administration into Rats by using MES screen test after 2h.,dose 12.5 mg/kg; number of rats out of four which were protected; type: functional; how it was run: as §1
Rattus norvegicus [3] = assay: Compound was tested for anticonvulsant activity after Oral Administration into Rats by using MES screen test after 0.5h,dose 12.5 mg/kg; No activity was demonstarted; type: functional, organism-based; parameters: dose 12.5 mg/kg; how it was run: as §1
Rattus norvegicus [4] = assay: Compound was tested for anticonvulsant activity after Oral Administration into Rats by using MES screen test after 4h,dose 12.5 mg/kg; No activity was demonstarted; type: functional, organism-based; parameters: dose 12.5 mg/kg; how it was run: as §1
Mus musculus [5] = assay: Anticonvulsant activity after intraperitoneal injection into mice by using scPTZ screen test after 4 hr; type: functional
Rattus norvegicus [6] = assay: Compound was tested for anticonvulsant activity after Oral Administration into Rats by using MES screen test after 1h,dose 12.5 mg/kg; number of rats out of four which were protected; type: functional; how it was run: as §1
Mus musculus [7] = assay: Anticonvulsant activity after intraperitoneal injection into mice by using MES screen test after 0.5 hr; type: functional
Mus musculus [8] = assay: Anticonvulsant activity after intraperitoneal injection into mice measured in a maximal electroshock scree (MES) screen; type: functional
Mus musculus [9] = assay: Compound was tested for anticonvulsant activity after intraperitoneal injection into mice by using scPTZ screen test after 4 hr; type: functional; conditions: ip
How it was run: (§2)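 Mice injected intraperitoneally at 30, 100 and 300 mg/kg and examined 0.5 and 4 h afterwards. Each entry is the minimum dose giving activity (MES protection, scPTZ protection, or rotorod failure for neurotoxicity) in half or more of the mice. Activity is called absent if nothing occurs at 300 mg/kg.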

Rattus norvegicus [10] = assay: Compound was tested for anticonvulsant activity after Oral Administration into rat by using MES screen test at 4 hr; type: functional
How it was run: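 Rats dosed orally, typically at 50 mg/kg first, then mostly 12.5 mg/kg (some compounds at 30 mg/kg), and tested by maximal electroshock. Four rats per compound, scored at 0.25, 0.5, 1, 2 and 4 h as the number of rats protected out of 4.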

Mus musculus [11] = assay: Toxicity after intraperitoneal injection into mice by using toxicity screen test after 0.5 hr; type: organism-based; conditions: in vivo, ip; how it was run: as §2
[12] = Compound was tested for toxicity after intraperitoneal injection into mice by using neurotoxicity screen test after 4 hr; type: organism-based; conditions: mouse, in vivo, ip; how it was run: as §2
Rattus norvegicus [13] = assay: Compound was tested for anticonvulsant activity after Oral Administration into Rats by using MES screen test after 2h,dose 12.5 mg/kg; number of rats out of four which were protected; type: functional; how it was run: as §1
[14] = Compound was tested for toxicity after oral administration in rat by using neurotoxicity screen test after 0.25-24 hr; type: organism-based; conditions: in vivo
How it was run: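 Rat neurotoxicity after oral dosing, observed at 0.25, 0.5, 1, 2, 4, 6, 8 and 24 h (8 h omitted for one compound).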

Mus musculus [15] = assay: Compound was tested for anticonvulsant activity after intraperitoneal injection into mice by using MES screen test after 4 hr; type: functional; conditions: ip; how it was run: as §2
Rattus norvegicus [16] = assay: Compound was tested for anticonvulsant activity after Oral Administration into Rats by using MES screen test after 4h,dose 12.5 mg/kg; number of rats out of four which were protected; type: functional; how it was run: as §1
Mus musculus [17] = assay: Compound was tested for toxicity after intraperitoneal injection into mice by using toxicity screen test after 4 hr; type: organism-based; conditions: in vivo, ip; how it was run: as §2
Rattus norvegicus [18] = assay: Compound was tested for anticonvulsant activity after Oral Administration into Rats by using MES screen test after 0.25h,dose 12.5 mg/kg; number of rats out of four which were protected; type: functional; how it was run: as §1
[19] = Protection index = TD50/ED50 (scPTZ ); type: ADME; conditions: read-out: PI
How it was run: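 Protection index calculated as TD50/ED50 from mouse intraperitoneal scPTZ ED50 and rotorod TD50 values, each taken at its own peak time.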

[20] = Protection index = TD50/ED50 (MES); conditions: mouse, in vivo; read-out: PI
Mus musculus [21] = assay: Compound was tested for anticonvulsant activity after intraperitoneal injection into mice by using MES screen test after 1 hr; type: functional; conditions: ip
How it was run: (§3)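 Quantitative intraperitoneal mouse testing in the MES, scPTZ or rotorod neurotoxicity screens at the peak time given for each compound (0.25–2 h). ED50 or TD50 reported in mg/kg with 95% CI and slope (SE).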

[22] = Compound was tested for toxicity after intraperitoneal injection into mice by using neurotoxicity screen test after 1 hr; type: organism-based; conditions: mouse, in vivo, ip; how it was run: as §3
Rattus norvegicus [23] = assay: Anticonvulsant activity after oral administration into rats; type: functional; parameters: concentration or dose not given beside the values
Mus musculus [24] = assay: Compound was tested for anticonvulsant activity after intraperitoneal injection into mice by using scPTZ screen test after 0.5 hr; type: functional; conditions: ip; how it was run: as §2
Mus musculus [25] = assay: Anticonvulsant activity after intraperitoneal injection into mice by using scPTZ screen after 0.5 hr; type: functional

SMILES	Activity (Rattus norvegicus [1])	Activity (Rattus norvegicus [3])	Dose (Mus musculus [5]) [mg/kg]	Activity (Rattus norvegicus [6])	Dose (Mus musculus [7]) [mg/kg]	Dose (Mus musculus [8]) [mg/kg]	Activity (Rattus norvegicus [13])	Activity (Rattus norvegicus [16])	Dose (Mus musculus [17]) [mg/kg]	also measured
NC(=O)N/N=C\c1ccc(OCc2ccccc2)cc1	No activity	No activity	100	1	300	300	–	–	–	Activity (Rattus norvegicus [2]): 1; Activity (Rattus norvegicus [4]): No activity
CC(C)(C)c1ccc(Oc2ccc(/C=N\NC(N)=O)cc2)cc1	No activity	No activity	100	4	100	30	4	4	100	ED50 (Mus musculus [9]): > 150 mg/kg; ED50 (Rattus norvegicus [10]): 1.68 mg/kg; Dose (Mus musculus [11]): 100 mg/kg; TD50 at 4 h [12]: 106 mg/kg; TD50 [14]: > 500 mg/kg; ED50 (Mus musculus [15]): 8.87 mg/kg
C/C(=N/NC(N)=O)c1ccc(Sc2ccc(Br)cc2)cc1	–	–	–	4	100	30	4	4	300	Activity (Rattus norvegicus [18]): 1; selectivity ratio [19]: 1.03; selectivity ratio [20]: 11.3; ED50 (Mus musculus [21]): 3.82 mg/kg; TD50 at 1 h [22]: 43.2 mg/kg; Activity (Rattus norvegicus [23]): 3; ED50 (Mus musculus [24]): 41.9 mg/kg; Dose (Mus musculus [25]): 300 mg/kg
